Experimental data from ChEMBL document CHEMBL4819040, “Limonoids from Guarea guidonia and Cedrela odorata: Heat Shock Protein 90 (Hsp90) Modulator Properties of Chisomicine D” (J Nat Prod, 2021).
Each block holds one compound with its values, some of them ahead of it. Calls of active or inactive are those of the source. The rule behind the calls is not given here.

Columns and labels:
[1] = target: T1, Heat shock protein HSP 90-alpha (Homo sapiens, UniProt P07900); assay: Binding affinity to recombinant human HSP90alpha by surface plasmon resonance analysis
[2] = target: T1, Heat shock protein HSP 90-alpha; assay: Effect on HSP90alpha in human U-937 cells assessed as JNK p46 protein level at 30 uM after 48 hrs by Western blot analysis (reference value: 1.22); assay type: cell-based; conditions: filed as modulator
Summary of the method: (§1)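 U937 cells (RPMI 1640, 10% FBS, 37 °C, 5% CO2) treated 48 h at 10, 20 or 30 μM, DMSO vehicle ≤0.3%. RIPA lysates, Bradford protein assay, SDS-PAGE, nitrocellulose, HRP secondary with ECL detection. GAPDH loading control, densitometry normalized. Run in duplicate.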

[3] = target: T1, Heat shock protein HSP 90-alpha; assay: Effect on HSP90alpha in human U-937 cells assessed as ERK2 protein level at 10 uM after 48 hrs by Western blot analysis (reference value: 0.69); assay type: cell-based; conditions: filed as modulator; summary of the method: as §1
[4] = target: T1, Heat shock protein HSP 90-alpha; assay: Effect on HSP90alpha in human U-937 cells assessed as p-JNK p46 protein level at 10 uM after 48 hrs by Western blot analysis (reference value: 1.06); assay type: cell-based; conditions: filed as modulator; summary of the method: as §1
[5] = test system: U-937; assay: Induction of apoptosis in human U-937 cells assessed as cleavage of pro-caspase at 20 uM by Western blotting analysis; assay type: functional, cell-based
Summary of the method: (§2)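 U937 cells given vehicle (DMSO) or 10 or 20 μM. RIPA whole-cell lysates (protease/phosphatase inhibitors) resolved by SDS-PAGE, blotted to nitrocellulose, ECL detection. Targets: pro-caspase 3/caspase 3 or p-CDC2 (p34)/CDC2. Densitometry normalized. Duplicate experiments.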

[6] = target: T1, Heat shock protein HSP 90-alpha; assay: Effect on HSP90alpha in human U-937 cells assessed as p-JNK p46 protein level at 30 uM after 48 hrs by Western blot analysis (reference value: 1.06); assay type: cell-based; conditions: filed as modulator; summary of the method: as §1
[7] = test system: U-937; assay: Induction of apoptosis in human U-937 cells assessed as early apoptotic cells at 20 uM after 48 hrs by AnnexinV-FITC/propidium iodide staining based flow cytometry (reference value: 4.90 %); assay type: functional
[8] = target: T1, Heat shock protein HSP 90-alpha; assay: Effect on HSP90alpha in human U-937 cells assessed as JNK p54 protein level at 10 uM after 48 hrs by Western blot analysis (reference value: 2.45); assay type: cell-based; conditions: filed as modulator; summary of the method: as §1
[9] = test system: U-937; assay: Induction of apoptosis in human U-937 cells assessed as necrotic cells at 20 uM after 48 hrs by AnnexinV-FITC/propidium iodide staining based flow cytometry (reference value: 0 %); assay type: functional
[10] = target: T1, Heat shock protein HSP 90-alpha; assay: Effect on HSP90alpha in human U-937 cells assessed as HSP70 protein level at 30 uM after 48 hrs by Western blot analysis (reference value: 0.83); assay type: cell-based; conditions: filed as modulator; summary of the method: as §1
[11] = target: T1, Heat shock protein HSP 90-alpha; assay: Effect on HSP90alpha in human U-937 cells assessed as HSP90 protein level at 30 uM after 48 hrs by Western blot analysis (reference value: 1.12); assay type: cell-based; conditions: filed as modulator; summary of the method: as §1
[12] = test system: U-937; assay: Induction of cell cycle arrest in human U937 cells assessed as CDC2 protein expression at 10 uM by Western blotting analysis (reference value: 1.22); assay type: functional; summary of the method: as §2
[13] = target: T1, Heat shock protein HSP 90-alpha; assay: Effect on HSP90alpha in human U-937 cells assessed as HSP90 protein level at 10 uM after 48 hrs by Western blot analysis (reference value: 1.12); assay type: cell-based; conditions: filed as modulator; summary of the method: as §1
[14] = target: T1, Heat shock protein HSP 90-alpha; assay: Effect on HSP90alpha in human U-937 cells assessed as JNK p46 protein level at 10 uM after 48 hrs by Western blot analysis (reference value: 1.22); assay type: cell-based; conditions: filed as modulator; summary of the method: as §1
[15] = target: T1, Heat shock protein HSP 90-alpha; assay: Effect on HSP90alpha in human U-937 cells assessed as p-ERK2 protein level at 10 uM after 48 hrs by Western blot analysis (reference value: 1.67); assay type: cell-based; conditions: filed as modulator; summary of the method: as §1
[16] = test system: U-937; assay: Induction of cell cycle arrest in human U937 cells assessed as CDC2 protein expression at 20 uM by Western blotting analysis (reference value: 1.22); assay type: functional; summary of the method: as §2
[17] = target: T1, Heat shock protein HSP 90-alpha; assay: Inhibition of HSP90alpha (unknown origin) at 10 to 20 uM; conditions: dose 10-20 µM
[18] = target: T1, Heat shock protein HSP 90-alpha; assay: Effect on HSP90alpha in human U-937 cells assessed as p-JNK p46 protein level at 20 uM after 48 hrs by Western blot analysis (reference value: 1.06); assay type: cell-based; conditions: filed as modulator; summary of the method: as §1
[19] = test system: U-937; assay: Induction of cell cycle arrest in human U937 cells assessed as increase in cells at G2 phase at 20 uM incubated for 48 hrs PI staining based flow cytometric analysis (reference value: 11.1 %); assay type: functional
[20] = target: T1, Heat shock protein HSP 90-alpha; assay: Effect on HSP90alpha in human U-937 cells assessed as HSP70 protein level at 20 uM after 48 hrs by Western blot analysis (reference value: 0.83); assay type: cell-based; conditions: filed as modulator; summary of the method: as §1
[21] = target: T1, Heat shock protein HSP 90-alpha; assay: Effect on HSP90alpha in human U-937 cells assessed as p-JNK p54 protein level at 10 uM after 48 hrs by Western blot analysis (reference value: 2.22); assay type: cell-based; conditions: filed as modulator; summary of the method: as §1
[22] = test system: U-937; assay: Induction of cell cycle arrest in human U937 cells assessed as phosphorylated CDC2 expression at 10 uM by Western blotting analysis (reference value: 1.07); assay type: functional; summary of the method: as §2
[23] = test system: U-937; assay: Induction of cell cycle arrest in human U937 cells assessed as G1 phase cells at 20 uM incubated for 48 hrs PI staining based flow cytometric analysis (reference value: 60.8 %); assay type: functional
[24] = target: T1, Heat shock protein HSP 90-alpha; assay: Effect on HSP90alpha in human U-937 cells assessed as HSP90 protein level at 20 uM after 48 hrs by Western blot analysis (reference value: 1.12); assay type: cell-based; conditions: filed as modulator; summary of the method: as §1
[25] = target: T1, Heat shock protein HSP 90-alpha; assay: Effect on HSP90alpha in human U-937 cells assessed as ERK2 protein level at 30 uM after 48 hrs by Western blot analysis (reference value: 0.69); assay type: cell-based; conditions: filed as modulator; summary of the method: as §1
[26] = target: T1, Heat shock protein HSP 90-alpha; assay: Effect on HSP90alpha in human U-937 cells assessed as HSP70 protein level at 10 uM after 48 hrs by Western blot analysis (reference value: 0.83); assay type: cell-based; conditions: filed as modulator; summary of the method: as §1
[27] = target: T1, Heat shock protein HSP 90-alpha; assay: Effect on HSP90alpha in human U-937 cells assessed as JNK p46 protein level at 20 uM after 48 hrs by Western blot analysis (reference value: 1.22); assay type: cell-based; conditions: filed as modulator; summary of the method: as §1
[28] = Cytotoxicity against human PBMC cells assessed as cell viability after 48 hrs by MTT assay; assay type: cell-based
Summary of the method: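 PBMCs isolated from healthy-donor buffy coats on Ficoll-Hypaque gradients, exposed to 30 μM or DMSO for 48 h. Viability read by MTT (absorbance 550 nm). Technical triplicates, repeated twice.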

[29] = test system: U-937; assay: Induction of cell cycle arrest in human U937 cells assessed as decrease in cells at S phase at 20 uM incubated for 48 hrs PI staining based flow cytometric analysis (reference value: 23.6 %); assay type: functional; design: scale not given: the % may be the effect or the level left
[30] = test system: U-937; assay: Induction of apoptosis in human U-937 cells assessed as viable cells at 20 uM after 48 hrs by AnnexinV-FITC/propidium iodide staining based flow cytometry (reference value: 82.7 %); assay type: functional; conditions: read-out: Activity
[31] = target: T1, Heat shock protein HSP 90-alpha; assay: Effect on HSP90alpha in human U-937 cells assessed as ERK2 protein level at 20 uM after 48 hrs by Western blot analysis (reference value: 0.69); assay type: cell-based; conditions: filed as modulator; summary of the method: as §1
[32] = test system: U-937; assay: Induction of cell cycle arrest in human U937 cells assessed as phosphorylated CDC2 expression at 20 uM by Western blotting analysis (reference value: 1.07); assay type: functional; summary of the method: as §2
[33] = test system: U-937; assay: Induction of apoptosis in human U-937 cells assessed as late apoptotic cells at 20 uM after 48 hrs by AnnexinV-FITC/propidium iodide staining based flow cytometry (reference value: 12.4 %); assay type: functional

Kd [1]: Not Active
SMILES: CC(=O)O[C@H]1C[C@@]2(C)[C@H](C3=CC(=O)O[C@@H]3O)OC(=O)[C@H]3O[C@]32[C@@]2(C)[C@H]1[C@@]1(C)[C@@H](OC(C)=O)CC(=O)OC(C)(C)[C@@H]1C[C@H]2OC(C)=O

Kd [1]: Not Active
SMILES: CC(=O)O[C@H]1CC(=O)OC(C)(C)[C@@H]2C[C@@H](OC(C)=O)[C@@]3(C)C4=CC[C@@H](C(O)(CO)CCO)[C@]4(C)CC[C@@H]3[C@@]12C (stereo partly specified)

Kd [1]: Not Active
SMILES: COC(=O)C[C@H]1C(C)(C)[C@H](OC(=O)C(O)C(C)C)[C@@H]2C=C3C4CC(=O)O[C@@H](c5ccoc5)[C@]4(C)CC[C@@H]3[C@@]1(C)C2=O (stereo partly specified)

Kd [1]: Not Active
SMILES: C=C(C)C(=O)O[C@@H]1/C=C\[C@]2(O)C3=CC(=O)O[C@@H](c4ccoc4)[C@]3(C)CC[C@]2(O)[C@]2(C)C(=O)C[C@@]1(C)[C@@H]2CC(=O)OC

Kd [1]: Not Active
SMILES: CC(=O)O[C@H]1C[C@@]2(C)[C@H](C3=CC(=O)O[C@@H]3O)OC(=O)[C@H]3O[C@]32[C@@]2(C)[C@H]1[C@@]1(C)C=CC(=O)OC(C)(C)[C@@H]1C[C@H]2OC(C)=O

Kd [1]: Not Active
SMILES: CC(=O)O[C@H]1C[C@@]2(C)[C@H](c3ccoc3)OC(=O)[C@H]3O[C@]32[C@@]2(C)[C@H]1[C@@]1(C)[C@@H](OC(C)=O)CC(=O)OC(C)(C)[C@@H]1C[C@H]2OC(C)=O

Kd [1]: Not Active
SMILES: COC(=O)C[C@H](OC(C)=O)[C@]1(C)[C@H]2[C@@H](OC(C)=O)C[C@@]3(C)[C@H](c4ccoc4)OC(=O)[C@H]4O[C@]43[C@]2(C)[C@H](OC(C)=O)C[C@H]1C(C)(C)O

Kd [1]: Not Active
SMILES: C/C=C(\C)C(=O)O[C@@H]1/C=C\C2=C3CC(=O)O[C@@H](c4ccoc4)[C@]3(C)CC[C@]2(O)[C@]2(C)C(=O)C[C@@]1(C)[C@@H]2CC(=O)OC (relative stereo)

fold change (FC) [2]: 0.65 | fold change (FC) [3]: 1.17 | fold change (FC) [4]: 0.97 | fold change (FC) [6]: 0.95 | fold change (FC) [8]: 1.18 | fold change (FC) [10]: 1 | fold change (FC) [11]: 0.93 | fold change (FC) [13]: 1.21 | fold change (FC) [14]: 1.13 | fold change (FC) [15]: 2.12 | inhibition [17]: inactive | fold change (FC) [18]: 1.01 | fold change (FC) [20]: 0.91 | fold change (FC) [21]: 1.45 | fold change (FC) [24]: 0.82 | fold change (FC) [25]: 1.03 | fold change (FC) [26]: 1.3 | fold change (FC) [27]: 0.92 | fold change (FC) [31]: 1.17
SMILES: C/C=C(\C)C(=O)O[C@@H]1/C=C\[C@]2(O)C3=CC(=O)O[C@@H](c4ccoc4)[C@]3(C)CC[C@]2(O)[C@]2(C)C(=O)C[C@@]1(C)[C@@H]2CC(=O)OC (relative stereo)
Activity [5]: Active | Activity [7]: 8.62% | Activity [9]: 0% | fold change (FC) [12]: 1.18 | fold change (FC) [16]: 0.58 | Activity [19]: 16.7% | fold change (FC) [22]: 0.84 | Activity [23]: 53.1% | Activity [28]: Non-Toxic | Activity [29]: 12.3% | viability at 20 µM [30]: 63.1% | fold change (FC) [32]: 1.09 | Activity [33]: 28.3%

Kd [1]: Not Active
SMILES: COC(=O)C[C@H]1C(C)(C)[C@H](O)[C@@H]2CC3=C4CC(=O)O[C@@H](c5ccoc5)[C@]4(C)CC[C@@H]3[C@@]1(C)C2=O [PROCERANOLIDE]
